Legend:
[1] = folding enthalpy; higher = less favourable; fluorescence melt of hairpins on a sequencing array, two-state fit; conditions: sodium 0.088 M
Outline: (§1)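 With Cy3 and quencher oligos annealed, library hairpins on a sequenced MiSeq flow cell were imaged for Cy3 fluorescence in 50 mM Na-HEPES pH 8.0, 25 mM NaCl, in 2.5 °C steps up to 60 °C. Melting temperature and folding enthalpy were derived from bootstrapped two-state fits of signals normalised to pre-quench Cy3 and to control constructs. Four replicates were combined by inverse variance, with fitted temperatures raised by 9.35 °C to match UV melts.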

[2] = melting temperature; fluorescence melt of hairpins on a sequencing array, two-state fit, raised by 9.35 °C to match UV melts; conditions: sodium 0.088 M
Outline: as §1

Row | Sequence | folding enthalpy [1] | Tm [2]
1 | GCGTCACGAAAGTGCGC (((.(((....)))))) | -31.1 kcal/mol | 66.9 °C
2 | GCGTCAGGAAACTGGCGC (((.(((....))).))) | -43.8 kcal/mol | 63 °C
3 | GCGTCATCGAAAGATCGC (((..(((....)))))) | -24.4 kcal/mol | 44 °C
4 | GCGTCCAAACGC ((((....)))) | -18.8 kcal/mol | 51.4 °C
5 | GCGTCCAGACGC ((((....)))) | -28.7 kcal/mol | 56.6 °C
6 | GCGTCCATACGC ((((....)))) | -23.3 kcal/mol | 52.7 °C
7 | GCGTCCCACGC ((((...)))) | -25.9 kcal/mol | 56.3 °C
8 | GCGTCCCTACGC ((((....)))) | -23.2 kcal/mol | 53.7 °C
9 | GCGTCCGAAAGGAACGC ((((((....))).))) | -35.7 kcal/mol | 64.9 °C
10 | GCGTCCGAAAGGAGCGC ((((((....))).))) | -22.9 kcal/mol | 66.8 °C
11 | GCGTCCGAAAGGATTCGC ((((((....)))..))) | -26.9 kcal/mol | 47.1 °C
12 | GCGTCCTTACGC ((((....)))) | -23.6 kcal/mol | 53.6 °C
13 | GCGTCGACACGC ((((....)))) | -21.5 kcal/mol | 51.7 °C
14 | GCGTCGACGAAAGTCCGC (((..(((....)))))) | -22.2 kcal/mol | 49.7 °C
15 | GCGTCGAGACGC ((((....)))) | -25.2 kcal/mol | 61 °C
16 | GCGTCGATACGC ((((....)))) | -19.2 kcal/mol | 52.2 °C
17 | GCGTCGCAACGC ((((....)))) | -20 kcal/mol | 56.2 °C
18 | GCGTCGCACGC ((((...)))) | -17.5 kcal/mol | 64.5 °C
19 | GCGTCGCGAAAGCCAGGC ((.(.((....)).).)) | -10.6 kcal/mol | 33.8 °C
20 | GCGTCGCGAAAGCGGAGC ((..(((....)))..)) | -27.6 kcal/mol | 67.5 °C
21 | GCGTCGCGAAAGCTGCGC (((..((....))..))) | -22.5 kcal/mol | 61.7 °C
22 | GCGTCGGGAAACCAACGC ((((.((....)).)))) | -41.5 kcal/mol | 51.5 °C
23 | GCGTCGTAACGC ((((....)))) | -21.4 kcal/mol | 55.3 °C
24 | GCGTCGTTACGC ((((....)))) | -21.8 kcal/mol | 52.6 °C
25 | GCGTCTCAACGC ((((....)))) | -20.3 kcal/mol | 56.6 °C

Row | Sequence | folding enthalpy [1] | Tm [2]
26 | GCGTCTGGAAACGGACGC (((((.(....).))))) | -48.5 kcal/mol | 64.3 °C
27 | GCGTCTTAACGC ((((....)))) | -26.4 kcal/mol | 57.5 °C
28 | GCGTGAATACGC ((((....)))) | -31.3 kcal/mol | 61.2 °C
29 | GCGTGACGACGC ((((....)))) | -27.2 kcal/mol | 56.8 °C
30 | GCGTGATACGC ((((...)))) | -22.2 kcal/mol | 55.4 °C
31 | GCGTGCACACGC ((((....)))) | -25.7 kcal/mol | 68 °C
32 | GCGTGCCTACGC ((((....)))) | -27.6 kcal/mol | 57 °C
33 | GCGTGCGAAAGCAACCGC ((((((....)))..))) | -18.6 kcal/mol | 53.7 °C
34 | GCGTGCGAAAGCAATCGC ((((((....)))..))) | -22.6 kcal/mol | 52.7 °C
35 | GCGTGCGAAAGCAGCCGC ((((((....)))..))) | -19 kcal/mol | 55.2 °C
36 | GCGTGCGAAAGCATACGC ((((((....)))..))) | -28.9 kcal/mol | 63.9 °C
37 | GCGTGCGCACGC ((((....)))) | -45.7 kcal/mol | 62.2 °C
38 | GCGTGCGGAAACGCGTGC ((..(((....)))..)) | -27.6 kcal/mol | 53.5 °C
39 | GCGTGCTACGC ((((...)))) | -18.7 kcal/mol | 62 °C
40 | GCGTGCTCACGC ((((....)))) | -25 kcal/mol | 58.6 °C
41 | GCGTGGCACGC ((((...)))) | -31.8 kcal/mol | 56.8 °C
42 | GCGTGGCCGAAAGGCCGC (((..(((....)))))) | -9.18 kcal/mol | 57.2 °C
43 | GCGTGGCGAAAGCATCGC (((..((....))..))) | -31.9 kcal/mol | 62.1 °C
44 | GCGTGGCTACGC ((((....)))) | -23.4 kcal/mol | 58.5 °C
45 | GCGTGGGACGC ((((...)))) | -16.9 kcal/mol | 52.4 °C
46 | GCGTGGGGAAACCCATGC ((.((((....)))).)) | -42.3 kcal/mol | 57.9 °C
47 | GCGTGGGGAAACCCGCGC (((.(((....))).))) | -44.8 kcal/mol | 69 °C
48 | GCGTGGTACGC ((((...)))) | -20.5 kcal/mol | 56.3 °C
49 | GCGTGGTCACGC ((((....)))) | -26.3 kcal/mol | 57.5 °C
50 | GCGTGGTTACGC ((((....)))) | -21.7 kcal/mol | 54.9 °C

Row | Sequence | folding enthalpy [1] | Tm [2]
51 | GCGTGTCGAAAGACCCGC (((.(((....))).))) | -42 kcal/mol | 58 °C
52 | GCGTGTCGAAAGACTCGC (((.(((....))).))) | -45.2 kcal/mol | 63.9 °C
53 | GCGTGTGGAAACACGTGC ((..(((....)))..)) | -19.1 kcal/mol | 63.1 °C
54 | GCGTGTGGAAACGTACGC ((((..(....)..)))) | -32.9 kcal/mol | 50.1 °C
55 | GCGTGTTTACGC ((((....)))) | -30 kcal/mol | 55 °C
56 | GCGTTAAGACGC ((((....)))) | -22.4 kcal/mol | 54 °C
57 | GCGTTAGGAAACTAGCGC (((.(((....))).))) | -46.9 kcal/mol | 52.4 °C
58 | GCGTTATTACGC ((((....)))) | -26 kcal/mol | 53.9 °C
59 | GCGTTCCAACGC ((((....)))) | -27.7 kcal/mol | 55.6 °C
60 | GCGTTCCCACGC ((((....)))) | -23.4 kcal/mol | 51.9 °C
61 | GCGTTCCCGAAAGGGCGC (((..(((....)))))) | -27.2 kcal/mol | 53.9 °C
62 | GCGTTCGAAAGAAAGCGC ((((((....)))..))) | -29.4 kcal/mol | 53.2 °C
63 | GCGTTCGAAAGAACTCGC ((((((....)))..))) | -17 kcal/mol | 44.7 °C
64 | GCGTTCGAAAGAAGGCGC ((((((....)))..))) | -33.6 kcal/mol | 55.6 °C
65 | GCGTTCGACGC ((((...)))) | -23.7 kcal/mol | 53.8 °C
66 | GCGTTCGCACGC ((((....)))) | -18.8 kcal/mol | 56.5 °C
67 | GCGTTCGGAAACAAACGC (((((.(....).))))) | -34.6 kcal/mol | 47.9 °C
68 | GCGTTCGGAAACGGACGC ((((.((....)).)))) | -40.2 kcal/mol | 64 °C
69 | GCGTTCGGAAACGGATGC ((.(.((....)).).)) | -33.1 kcal/mol | 44.7 °C
70 | GCGTTCTCACGC ((((....)))) | -25.9 kcal/mol | 50.6 °C
71 | GCGTTGAAAAACGC (((((....))))) | -30.2 kcal/mol | 61.2 °C
72 | GCGTTGCACGC ((((...)))) | -23 kcal/mol | 59.4 °C
73 | GCGTTGCGAAAGCAAGGC ((.((((....)))).)) | -30.3 kcal/mol | 68.5 °C
74 | GCGTTGCGAAAGCACAGC ((..(((....)))..)) | -20.9 kcal/mol | 51.1 °C
75 | GCGTTGCGAAAGCACCGC (((.(((....))).))) | -47.7 kcal/mol | 59.1 °C

Row | Sequence | folding enthalpy [1] | Tm [2]
76 | GCGTTGCGAAAGCAGGGC ((..(((....)))..)) | -23.5 kcal/mol | 55.7 °C
77 | GCGTTGCGAAAGCAGTGC ((..(((....)))..)) | -17.8 kcal/mol | 51.6 °C
78 | GCGTTGCGAAAGCATGGC ((..(((....)))..)) | -18.9 kcal/mol | 42.9 °C
79 | GCGTTGCGAAAGCCAAGC ((.(.((....)).).)) | -21.3 kcal/mol | 46.9 °C
80 | GCGTTGCGAAAGCCCCGC (((..((....))..))) | -18.2 kcal/mol | 48.3 °C
81 | GCGTTGCGAAAGCTAGGC ((.(.((....)).).)) | -19.2 kcal/mol | 48.9 °C
82 | GCGTTGCGAAAGCTTCGC (((..((....))..))) | -14.3 kcal/mol | 64 °C
83 | GCGTTGGTACGC ((((....)))) | -20.9 kcal/mol | 51.3 °C
84 | GCGTTGTAACGC ((((....)))) | -27.4 kcal/mol | 56.8 °C
85 | GCGTTGTCGAAAGACCGC (((..(((....)))))) | -27.1 kcal/mol | 50.6 °C
86 | GCGTTTCGAAAGAATCGC (((.(((....))).))) | -46 kcal/mol | 53.5 °C
87 | GCGTTTGGAAACAAACGC (((((((....))))))) | -41.4 kcal/mol | 67.7 °C
88 | GCGTTTGGACGC ((((....)))) | -19.2 kcal/mol | 54.2 °C
89 | GCTAAAACGAAAGTTAGC (((..(((....)))))) | -27.8 kcal/mol | 40.1 °C
90 | GCTAAACGAAAGTTAGC (((.(((....)))))) | -26.6 kcal/mol | 48.3 °C
91 | GCTAAACGAAAGTTGAGC (((.(((....))).))) | -31.8 kcal/mol | 50.8 °C
92 | GCTAACCGAAAGGTCAGC (((.(((....))).))) | -29.7 kcal/mol | 49.7 °C
93 | GCTAACCGAAAGGTGAGC (((.(((....))).))) | -32.1 kcal/mol | 59.7 °C
94 | GCTAACGAAAGTTAAAGC ((((((....)))..))) | -18.5 kcal/mol | 36.7 °C
95 | GCTAACGAAAGTTAGAGC ((((((....)))..))) | -16.1 kcal/mol | 45.8 °C
96 | GCTAACGAAAGTTGAAGC ((((((....)))..))) | -15.2 kcal/mol | 34.6 °C
97 | GCTAACGGAAACGCTAGC ((((.((....)).)))) | -33.9 kcal/mol | 44.8 °C

Reference: the array DNA melting data of Ke et al. (doi:10.1101/2024.01.08.574731)
